pIC50, pKi: −log10 of the molar value.
Key:
[1] = target: T1, Sodium channel protein type 9 subunit alpha (Homo sapiens, UniProt Q15858); test: Blockade of human Nav1.7 by FRET assay
Summary of the method: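 Functional membrane-potential assay of channel block on human Nav1.7; read-out is FRET between two membrane-associated dyes; IC50 in nM.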

[2] = target: hERG (KCNH2) (Homo sapiens, UniProt Q12809); test: Displacement of [35S]-MK0499 from human ERG receptor expressed in HEK293 cells at 10 uM; assay type: cell-based; settings: HEK293 cells expressing human ERG, probe [35S]-MK0499
Summary of the method: (§1)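 Binding assay measuring displacement of radiolabelled ligand (35S-MK-0499 for hERG; 3H-diltiazem for Cav1.2); % inhibition at 10 µM test compound.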

[3] = target: Cav1.2 (L-type calcium channel subunit alpha-1C) (Homo sapiens, UniProt Q13936); test: Displacement of [3H]diltiazem from human Cav1.2 expressed in HEK293 cells at 10 uM; assay type: cell-based; settings: HEK293 cells expressing human Cav1.2, probe [3H]diltiazem; summary of the method: as §1
[4] = Bioavailability in rat at 3.0 mg/kg, po; assay type: ADME, organism-based; settings: in vivo
[5] = Cmax in rat at 1.0 mg/kg, iv or 3.0 mg/kg, po; assay type: ADME, organism-based; settings: in vivo
[6] = Plasma clearance in rat at 1.0 mg/kg, iv or 3.0 mg/kg, po; assay type: ADME, organism-based
[7] = Half life in rat at 1.0 mg/kg, iv or 3.0 mg/kg, po; assay type: ADME, organism-based; settings: in vivo
[8] = Bioavailability in dog at 1.5 mg/kg, po; assay type: ADME, organism-based, Canis lupus familiaris; settings: in vivo
[9] = Cmax in dog at 0.38 mg/kg, iv or 1.5 mg/kg, po; assay type: ADME, organism-based, Canis lupus familiaris; settings: in vivo
[10] = Plasma clearance in dog at 0.38 mg/kg, iv or 1.5 mg/kg, po; assay type: ADME, organism-based, Canis lupus familiaris
[11] = Half life in dog at 0.38 mg/kg, iv or 1.5 mg/kg, po; assay type: ADME, organism-based, Canis lupus familiaris; settings: in vivo
[12] = target: T1, Sodium channel protein type 9 subunit alpha; test: Binding affinity at human inactive state Nav1.7 by whole cell electrophysiology
[13] = system: Rattus norvegicus; test: Blockade of spontaneous neuronal firing in rat peripheral axotomy model at 2 mg/kg, iv after 30 mins; assay type: functional; settings: 0.5 h
Summary of the method: (§2)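 Iv infusion given after baseline spontaneous firing frequency was established; firing frequency then recorded for 60 min post-dose, with % inhibition at 10, 30 and 60 min; n = 6.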

[14] = system: Rattus norvegicus; test: Blockade of spontaneous neuronal firing in rat peripheral axotomy model at 2 mg/kg, iv after 10 mins; assay type: functional; summary of the method: as §2
[15] = system: Rattus norvegicus; test: Blockade of spontaneous neuronal firing in rat peripheral axotomy model at 2 mg/kg, iv after 60 mins; assay type: functional; settings: 1 h; summary of the method: as §2
[16] = system: Rattus norvegicus; test: Reversal of allodynia in rat spinal nerve ligation model at 10 mg/kg, po after 2 hrs; assay type: functional
Summary of the method: (§3)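 L5 spinal nerve ligated and transected in rats to induce neuropathy; tactile allodynia measured with calibrated Von Frey filaments before and 1 week after surgery. Rats with significant allodynia were dosed orally and % reversal of allodynia determined at 2 and 4 h post-dose; n = 8.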

[17] = system: Rattus norvegicus; test: Reversal of allodynia in rat spinal nerve ligation model at 10 mg/kg, po after 4 hrs; assay type: functional; summary of the method: as §3
[18] = target: Voltage-dependent L-type calcium channel subunit alpha-1C (Homo sapiens, UniProt Q13936); test: Displacement of [3H]diltiazem from human Cav1.2 expressed in HEK293 cells; assay type: cell-based
Summary of the method: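 Cav1.2 binding assay measuring displacement of 3H-diltiazem.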

hERG (KCNH2), sequence (Q12809 whole entry): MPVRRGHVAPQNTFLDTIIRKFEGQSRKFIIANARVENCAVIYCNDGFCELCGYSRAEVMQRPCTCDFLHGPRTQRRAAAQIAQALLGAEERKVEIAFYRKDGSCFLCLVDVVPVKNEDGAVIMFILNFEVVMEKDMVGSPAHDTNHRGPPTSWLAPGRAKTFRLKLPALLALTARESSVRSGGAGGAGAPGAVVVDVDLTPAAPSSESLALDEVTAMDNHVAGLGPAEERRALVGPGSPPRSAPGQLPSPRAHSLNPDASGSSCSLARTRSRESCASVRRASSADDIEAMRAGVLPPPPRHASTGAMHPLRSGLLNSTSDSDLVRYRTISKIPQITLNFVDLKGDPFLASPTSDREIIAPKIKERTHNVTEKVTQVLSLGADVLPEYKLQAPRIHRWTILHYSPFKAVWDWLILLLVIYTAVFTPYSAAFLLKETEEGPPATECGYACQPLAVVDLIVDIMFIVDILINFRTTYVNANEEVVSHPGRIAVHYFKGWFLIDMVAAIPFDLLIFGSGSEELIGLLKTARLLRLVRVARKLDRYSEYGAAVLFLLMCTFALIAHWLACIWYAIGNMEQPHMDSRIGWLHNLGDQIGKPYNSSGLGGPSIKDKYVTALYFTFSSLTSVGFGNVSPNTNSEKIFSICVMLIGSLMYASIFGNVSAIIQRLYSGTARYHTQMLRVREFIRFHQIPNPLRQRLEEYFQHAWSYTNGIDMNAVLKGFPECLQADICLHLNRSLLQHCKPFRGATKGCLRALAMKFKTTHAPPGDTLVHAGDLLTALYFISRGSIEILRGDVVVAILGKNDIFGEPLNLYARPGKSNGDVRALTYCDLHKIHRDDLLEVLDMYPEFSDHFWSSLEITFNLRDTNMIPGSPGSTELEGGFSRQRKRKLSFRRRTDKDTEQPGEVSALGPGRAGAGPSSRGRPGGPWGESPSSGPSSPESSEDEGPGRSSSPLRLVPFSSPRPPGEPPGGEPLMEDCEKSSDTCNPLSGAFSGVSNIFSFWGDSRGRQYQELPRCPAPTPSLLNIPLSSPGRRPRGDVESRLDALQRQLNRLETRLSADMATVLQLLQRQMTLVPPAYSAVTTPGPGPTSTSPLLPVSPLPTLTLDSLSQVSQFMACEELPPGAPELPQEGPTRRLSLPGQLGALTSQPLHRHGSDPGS
T1 sequence (Q15858 whole entry): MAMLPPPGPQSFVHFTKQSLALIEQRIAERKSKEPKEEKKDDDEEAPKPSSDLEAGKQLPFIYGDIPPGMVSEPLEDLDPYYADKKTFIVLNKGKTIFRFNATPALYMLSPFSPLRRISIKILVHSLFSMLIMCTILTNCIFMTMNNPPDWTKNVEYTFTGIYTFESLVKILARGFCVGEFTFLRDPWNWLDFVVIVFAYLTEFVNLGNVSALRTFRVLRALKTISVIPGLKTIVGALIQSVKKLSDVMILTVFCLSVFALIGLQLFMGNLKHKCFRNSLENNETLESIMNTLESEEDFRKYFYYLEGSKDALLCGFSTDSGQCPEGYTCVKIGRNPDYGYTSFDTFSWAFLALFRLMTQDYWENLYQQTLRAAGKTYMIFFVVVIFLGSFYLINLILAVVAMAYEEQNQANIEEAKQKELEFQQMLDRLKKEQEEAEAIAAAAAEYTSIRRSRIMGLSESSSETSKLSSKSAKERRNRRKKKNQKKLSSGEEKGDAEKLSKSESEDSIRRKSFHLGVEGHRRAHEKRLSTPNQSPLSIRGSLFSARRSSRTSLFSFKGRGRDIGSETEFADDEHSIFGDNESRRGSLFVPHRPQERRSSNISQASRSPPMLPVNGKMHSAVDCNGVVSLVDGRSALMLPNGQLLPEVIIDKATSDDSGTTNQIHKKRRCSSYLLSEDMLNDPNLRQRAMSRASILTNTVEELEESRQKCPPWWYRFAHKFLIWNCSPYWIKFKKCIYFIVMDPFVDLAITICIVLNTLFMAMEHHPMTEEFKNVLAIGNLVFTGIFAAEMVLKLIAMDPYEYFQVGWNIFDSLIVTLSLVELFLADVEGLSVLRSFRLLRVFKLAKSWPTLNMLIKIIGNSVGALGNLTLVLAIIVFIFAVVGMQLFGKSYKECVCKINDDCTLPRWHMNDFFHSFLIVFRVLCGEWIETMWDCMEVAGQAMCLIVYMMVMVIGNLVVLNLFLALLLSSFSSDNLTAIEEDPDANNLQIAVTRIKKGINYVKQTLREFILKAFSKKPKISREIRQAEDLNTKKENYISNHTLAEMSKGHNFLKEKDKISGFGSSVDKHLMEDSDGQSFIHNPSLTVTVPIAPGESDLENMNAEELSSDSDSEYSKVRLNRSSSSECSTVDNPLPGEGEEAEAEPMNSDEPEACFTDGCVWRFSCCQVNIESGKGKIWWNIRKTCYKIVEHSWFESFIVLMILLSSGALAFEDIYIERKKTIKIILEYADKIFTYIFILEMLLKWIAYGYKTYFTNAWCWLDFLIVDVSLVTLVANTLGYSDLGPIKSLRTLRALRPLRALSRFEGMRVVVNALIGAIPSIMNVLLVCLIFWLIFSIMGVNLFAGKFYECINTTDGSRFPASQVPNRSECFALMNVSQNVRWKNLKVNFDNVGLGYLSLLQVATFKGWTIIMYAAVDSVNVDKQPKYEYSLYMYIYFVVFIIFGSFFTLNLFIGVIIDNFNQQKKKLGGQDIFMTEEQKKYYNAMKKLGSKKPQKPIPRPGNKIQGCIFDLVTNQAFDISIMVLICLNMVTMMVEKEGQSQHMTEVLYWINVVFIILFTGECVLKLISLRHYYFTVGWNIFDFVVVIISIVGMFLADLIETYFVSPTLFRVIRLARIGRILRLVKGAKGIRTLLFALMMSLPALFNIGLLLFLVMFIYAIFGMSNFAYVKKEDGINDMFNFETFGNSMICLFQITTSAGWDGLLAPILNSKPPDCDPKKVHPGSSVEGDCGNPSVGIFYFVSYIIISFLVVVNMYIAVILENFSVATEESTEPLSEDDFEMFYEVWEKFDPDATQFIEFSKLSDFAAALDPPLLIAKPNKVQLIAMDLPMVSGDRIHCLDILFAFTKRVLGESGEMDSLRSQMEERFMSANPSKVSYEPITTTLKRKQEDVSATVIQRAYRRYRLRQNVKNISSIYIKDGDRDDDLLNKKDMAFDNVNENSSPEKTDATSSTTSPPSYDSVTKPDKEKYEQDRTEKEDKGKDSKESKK

SMILES	pIC50 [1]	inhibition at 10 µM [2] [%]	also measured
CN1C(=O)[C@H](NC(=O)CCc2ccccc2)N=C(c2ccccc2)c2ccccc21	< 6.00	–	–
CC(C)N1C(=O)[C@H](NC(=O)[C@@H](Cc2cccc(C(F)(F)F)c2)NC(=O)OC(C)(C)C)CCc2ccccc21	6.53	15	inhibition at 10 µM [3]: 19%
CC(C)N1C(=O)[C@H](NC(=O)[C@@H](Cc2ccc(C(F)(F)F)cc2)NC(=O)OC(C)(C)C)CCc2ccccc21	< 6.00	–	–
CN1C(=O)[C@H](NC(=O)[C@@H](CC2CCCCC2)NC(=O)OC(C)(C)C)N=C(c2ccccc2)c2ccccc21	< 6.00	–	–
CN1C(=O)[C@H](NC(=O)[C@@H](CCc2ccccc2)NC(=O)OC(C)(C)C)N=C(c2ccccc2)c2ccccc21	6.62	–	–
CN1C(=O)[C@H](NC(=O)[C@@H](Cc2cccnc2)NC(=O)OC(C)(C)C)N=C(c2ccccc2)c2ccccc21	6.01	–	–
CN1C(=O)[C@H](NC(=O)[C@@H](Cc2ccccc2)NCCC(C)(C)C)N=C(c2ccccc2)c2ccccc21	< 6.00	–	–
CN1C(=O)[C@H](NC(=O)[C@@H](Cc2ccccc2)N(C)C(=O)OC(C)(C)C)N=C(c2ccccc2)c2ccccc21	< 6.00	–	–
COC(=O)N[C@H](Cc1ccccc1)C(=O)N[C@@H]1N=C(c2ccccc2)c2ccccc2N(C)C1=O	< 6.00	–	–
CN1C(=O)[C@H](NC(=O)[C@@H](Cc2ccccc2)NC(=O)C2CC2)N=C(c2ccccc2)c2ccccc21	< 6.00	–	–
CC(C)N1C(=O)[C@H](NC(=O)[C@@H](Cc2cccc(F)c2C(F)(F)F)NC(=O)OC(C)(C)C)CCc2ccccc21	7.19	39	inhibition at 10 µM [3]: 87%
CC(C)N1C(=O)[C@H](NC(=O)[C@@H](Cc2c(F)cccc2C(F)(F)F)NC(=O)OC(C)(C)C)CCc2ccccc21	7.49	43	inhibition at 10 µM [3]: 81%; bioavailability [4]: 28%; Cmax [5]: 330 nM; clearance [6]: 32 mL/min/kg; half-life [7]: 2.5 h
C[C@@H](NC(=O)OC(C)(C)C)C(=O)N[C@@H]1N=C(c2ccccc2)c2ccccc2N(C)C1=O	< 6.00	–	–
CN1C(=O)[C@H](NC(=O)[C@@H](Cc2ccccc2)NS(C)(=O)=O)N=C(c2ccccc2)c2ccccc21	< 6.00	–	–
CN1C[C@H](NC(=O)[C@@H](Cc2ccccc2)NC(=O)OC(C)(C)C)CCc2ccccc21	< 6.00	28	–
CC(C)N1C(=O)[C@H](NC(=O)[C@@H](Cc2ccccc2OC(F)(F)F)NC(=O)OC(C)(C)C)CCc2ccccc21	7.46	18	bioavailability [4]: 24%; bioavailability [8]: 9%; Cmax [5]: 300 nM; Cmax [9]: 70 nM; clearance [6]: 24 mL/min/kg; clearance [10]: 15 mL/min/kg; half-life [7]: 2.3 h; half-life [11]: 4.2 h; pKi [12]: 7.40; inhibition in vivo at 2 mg/kg [13]: 100%; inhibition in vivo at 2 mg/kg [14]: 100%; inhibition in vivo at 2 mg/kg [15]: 93%; Activity [16]: 43%; Activity [17]: 40%; pIC50 [18]: 5.46
CC(C)N1C(=O)[C@@H](NC(=O)[C@@H](Cc2ccccc2OC(F)(F)F)NC(=O)OC(C)(C)C)CCc2ccccc21	7.49	20	bioavailability [4]: 15%; Cmax [5]: 140 nM; clearance [6]: 55 mL/min/kg; half-life [7]: 2.1 h; pIC50 [18]: 5.76
CC(C)S(=O)(=O)N[C@H](Cc1ccccc1)C(=O)N[C@@H]1N=C(c2ccccc2)c2ccccc2N(C)C1=O	< 6.00	–	–
CN1CCCC[C@@H](NC(=O)[C@@H](Cc2ccccc2)NC(=O)OC(C)(C)C)C1=O	< 6.00	–	–
CC(C)N1C(=O)[C@H](NC(=O)[C@@H](Cc2cccc(F)c2)NC(=O)OC(C)(C)C)CCc2ccccc21	8.05	8	inhibition at 10 µM [3]: 0%
CC(C)N1C(=O)[C@H](NC(=O)[C@@H](Cc2cc(F)ccc2F)NC(=O)OC(C)(C)C)CCc2ccccc21	7.64	6	inhibition at 10 µM [3]: 24%
CC(C)N1C(=O)[C@H](NC(=O)[C@@H](Cc2c(F)cccc2F)NC(=O)OC(C)(C)C)CCc2ccccc21	7.85	4	inhibition at 10 µM [3]: 36%

SMILES	pIC50 [1]	inhibition at 10 µM [2] [%]	also measured
CN1C(=O)[C@H](NC(=O)[C@@H](Cc2ccccc2F)NC(=O)OC(C)(C)C)N=C(c2ccccc2)c2ccccc21	7.06	–	–
CN1C(=O)[C@H](NC(=O)[C@@H](Cc2ccc(F)cc2)NC(=O)OC(C)(C)C)N=C(c2ccccc2)c2ccccc21	7.15	–	–
CN1C(=O)[C@H](NC(=O)[C@@H](Cc2cscn2)NC(=O)OC(C)(C)C)N=C(c2ccccc2)c2ccccc21	6.16	–	–
CN1C(=O)[C@H](NC(=O)[C@H](N)Cc2ccccc2)N=C(c2ccccc2)c2ccccc21	< 6.00	–	–
CC(C)N1C(=O)[C@H](NC(=O)[C@@H](Cc2ccccc2)NC(=O)OC(C)(C)C)CCc2ccccc21	7.35	6	–
CN1C(=O)[C@H](NC(=O)[C@@H](Cc2ccccc2)NC(=O)OC(C)(C)C)CCc2ccccc21	6.72	–	–
CC(C)(C)OC(=O)N[C@H](Cc1ccccc1)C(=O)N[C@@H]1CCc2ccccc2N(CC(F)(F)F)C1	6.84	40	–
CN1C(=O)[C@H](NC(=O)[C@@H](Cc2ccccc2)NS(=O)(=O)c2ccccc2)N=C(c2ccccc2)c2ccccc21	< 6.00	–	–
CC(C)(C)OC(=O)N[C@H](Cc1ccccc1)C(=O)N[C@@H]1CCc2ccccc2N(CC(F)(F)F)C1=O	6.82	16	–
CC(C)(C)OC(=O)N[C@H](Cc1ccccc1)C(=O)N[C@@H]1CCc2ccccc2N(CC2CC2)C1=O	7.11	15	–
CN1C(=O)[C@H](NC(=O)[C@@H](Cc2ccccc2)NC(=O)OCc2ccccc2)N=C(c2ccccc2)c2ccccc21	6.82	–	–
CN1C(=O)[C@H](NC(=O)[C@@H](Cc2ccccc2)NC(=O)C(C)(C)C)N=C(c2ccccc2)c2ccccc21	6.42	–	–
CC(C)(C)OC(=O)N[C@@H](CN[C@@H]1CCc2ccccc2N(CC(F)(F)F)C1=O)Cc1ccccc1	6.05	79	–
CN1C(=O)[C@H](NC(=O)[C@@H](Cc2cnc[nH]2)NC(=O)OC(C)(C)C)N=C(c2ccccc2)c2ccccc21	< 6.00	–	–
CN1C(=O)[C@H](NC(=O)[C@H](NC(=O)OC(C)(C)C)c2ccccc2)N=C(c2ccccc2)c2ccccc21	6.43	–	–
CN1C(=O)[C@H](NC(=O)[C@@H](Cc2ccccc2)NC(=O)C23CC4CC(CC(C4)C2)C3)N=C(c2ccccc2)c2ccccc21	6.38	–	–
CC(C)N1C(=O)[C@H](NC(=O)[C@@H](Cc2ccc(F)cc2)NC(=O)OC(C)(C)C)CCc2ccccc21	7.01	0	inhibition at 10 µM [3]: 0%
CC(C)N1C(=O)[C@H](NC(=O)[C@@H](Cc2ccccc2C(F)(F)F)NC(=O)OC(C)(C)C)CCc2ccccc21	6.86	34	bioavailability [4]: 35%; Cmax [5]: 300 nM; clearance [6]: 50 mL/min/kg; half-life [7]: 2.1 h
CC(C)N1C(=O)[C@H](NC(=O)[C@H](Cc2ccccc2OC(F)(F)F)NC(=O)OC(C)(C)C)CCc2ccccc21	6.67	0	–
CN1C(=O)[C@H](NC(=O)[C@@H](Cc2ccccc2)NC(=O)OC(C)(C)C)N=C(c2ccccc2)c2ccccc21	6.90	–	–
CC(C)N1C(=O)[C@H](NC(=O)[C@@H](Cc2ccccc2F)NC(=O)OC(C)(C)C)CCc2ccccc21	7.36	8	inhibition at 10 µM [3]: 11%; bioavailability [4]: 14%; Cmax [5]: 100 nM; clearance [6]: 41 mL/min/kg; half-life [7]: 1.5 h
